Reference: ChEMBL document CHEMBL3763086, “Salicylanilide N-monosubstituted carbamates: Synthesis and in vitro antimicrobial activity” (2016)
In brackets after ≈: the same amount, converted by molar mass.

What was measured:
Format in all cases: functional
[1] = tested on: Trichophyton mentagrophytes; assay: Antifungal activity against Trichophyton mentagrophytes 445 after 120 hrs by microbroth dilution method; conditions: Trichophyton mentagrophytes, 445, 120 h
[2] = tested on: Staphylococcus epidermidis; assay: Antibacterial activity against Staphylococcus epidermidis H 6966/08 after 48 hrs by microbroth dilution method; conditions: H 6966/08, 48 h
Procedure, shortened: (§1)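 Microbroth dilution modified per M07-A07 in Mueller-Hinton broth, pH 7.4 (±0.2). Inoculum in sterile water adjusted to 0.5 McFarland. MIC taken as growth reduction of at least 90% (IC90) versus control, read visually and at 540 nm after 24 and 48 h incubation in the dark.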

[3] = tested on: Lichtheimia corymbifera; assay: Antifungal activity against Absidia corymbifera 272 after 24 hrs by microbroth dilution method; conditions: Lichtheimia corymbifera, 272, 24 h
[4] = tested on: Escherichia coli; assay: Antibacterial activity against Escherichia coli CCM 4517 after 24 hrs by microbroth dilution method; conditions: CCM 4517, 24 h; procedure, shortened: as §1
[5] = tested on: Nakaseomyces glabratus; assay: Antifungal activity against Candida glabrata 20/I after 48 hrs by microbroth dilution method
[6] = tested on: Staphylococcus aureus; assay: Antibacterial activity against methicillin-resistant Staphylococcus aureus H 5996/08 after 48 hrs by microbroth dilution method; conditions: H 5996/08, 48 h
Procedure, shortened: (§2)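 Microdilution broth method modified after M07-A07 in Mueller-Hinton broth adjusted to pH 7.4 (±0.2). Inoculum prepared in sterile water to 0.5 McFarland (1.5 × 10^8 CFU/mL). MIC taken as growth reduction versus control (IC95 per table header), read visually and spectrophotometrically at 540 nm after 24 and 48 h incubation in the dark.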

[7] = tested on: Klebsiella pneumoniae; assay: Antibacterial activity against Klebsiella pneumoniae D 11750/08 after 24 hrs by microbroth dilution method; conditions: D 11750/08, 24 h; procedure, shortened: as §1
[8] = tested on: Pichia kudriavzevii; assay: Antifungal activity against Candida krusei E28 after 24 hrs by microbroth dilution method; conditions: E28, 24 h
[9] = tested on: Klebsiella pneumoniae; assay: Antibacterial activity against ESBL-positive Klebsiella pneumoniae J 14368/08 after 24 hrs by microbroth dilution method; conditions: J 14368/08, 24 h; procedure, shortened: as §1
[10] = tested on: Candida tropicalis; assay: Antifungal activity against Candida tropicalis 156 after 24 hrs by microbroth dilution method; conditions: Candida tropicalis, 156, 24 h
[11] = tested on: Pichia kudriavzevii; assay: Antifungal activity against Candida krusei E28 after 48 hrs by microbroth dilution method; conditions: E28, 48 h
[12] = tested on: Staphylococcus aureus; assay: Antibacterial activity against Staphylococcus aureus CCM 4516/08 after 48 hrs by microbroth dilution method; conditions: CCM 4516/08, 48 h; procedure, shortened: as §2
[13] = tested on: Trichophyton mentagrophytes; assay: Antifungal activity against Trichophyton mentagrophytes 445 after 72 hrs by microbroth dilution method; conditions: Trichophyton mentagrophytes, 445, 72 h
[14] = tested on: Trichosporon asahii; assay: Antifungal activity against Trichosporon asahii 1188 after 24 hrs by microbroth dilution method; conditions: Trichosporon asahii, 1188, 24 h
[15] = tested on: Staphylococcus aureus; assay: Antibacterial activity against Staphylococcus aureus CCM 4516/08 after 24 hrs by microbroth dilution method; conditions: CCM 4516/08, 24 h; procedure, shortened: as §1
[16] = tested on: Staphylococcus aureus; assay: Antibacterial activity against methicillin-resistant Staphylococcus aureus H 5996/08 after 24 hrs by microbroth dilution method; conditions: H 5996/08, 24 h; procedure, shortened: as §2
[17] = tested on: Candida albicans; assay: Antifungal activity against Candida albicans ATCC 44859 after 24 hrs by microbroth dilution method; conditions: ATCC 44859, 24 h
[18] = tested on: Lichtheimia corymbifera; assay: Antifungal activity against Absidia corymbifera 272 after 48 hrs by microbroth dilution method; conditions: Lichtheimia corymbifera, 272, 48 h
[19] = tested on: Nakaseomyces glabratus; assay: Antifungal activity against Candida glabrata 20/I after 24 hrs by microbroth dilution method
[20] = tested on: Enterococcus sp.; assay: Antibacterial activity against Enterococcus sp. J 14365/08 after 24 hrs by microbroth dilution method; conditions: J 14365/08, 24 h; procedure, shortened: as §1
[21] = tested on: Candida albicans; assay: Antifungal activity against Candida albicans ATCC 44859 after 48 hrs by microbroth dilution method; conditions: ATCC 44859, 48 h
[22] = tested on: Escherichia coli; assay: Antibacterial activity against Escherichia coli CCM 4517 after 48 hrs by microbroth dilution method; conditions: CCM 4517, 48 h; procedure, shortened: as §1
[23] = tested on: Klebsiella pneumoniae; assay: Antibacterial activity against ESBL-positive Klebsiella pneumoniae J 14368/08 after 48 hrs by microbroth dilution method; conditions: J 14368/08, 48 h; procedure, shortened: as §1
[24] = tested on: Enterococcus sp.; assay: Antibacterial activity against Enterococcus sp. J 14365/08 after 48 hrs by microbroth dilution method; conditions: J 14365/08, 48 h; procedure, shortened: as §1
[25] = tested on: Staphylococcus epidermidis; assay: Antibacterial activity against Staphylococcus epidermidis H 6966/08 after 24 hrs by microbroth dilution method; conditions: H 6966/08, 24 h; procedure, shortened: as §1
[26] = tested on: Candida tropicalis; assay: Antifungal activity against Candida tropicalis 156 after 48 hrs by microbroth dilution method; conditions: Candida tropicalis, 156, 48 h
[27] = tested on: Klebsiella pneumoniae; assay: Antibacterial activity against Klebsiella pneumoniae D 11750/08 after 48 hrs by microbroth dilution method; conditions: D 11750/08, 48 h; procedure, shortened: as §1
[28] = tested on: Trichosporon asahii; assay: Antifungal activity against Trichosporon asahii 1188 after 48 hrs by microbroth dilution method; conditions: Trichosporon asahii, 1188, 48 h

Row | Structure (SMILES) | MIC [1] [µM] | MIC [2] [µM] | MIC [3] [µM] | MIC [4] [µM] | MIC [5] [µM] | MIC [6] [µM] | MIC [7] [µM] | MIC [8] [µM] | MIC [9] [µM] | MIC [10] [µM] | MIC [11] [µM] | MIC [12] [µM] | MIC [13] [µM] | MIC [14] [µM] | MIC [15] [µM] | MIC [16] [µM] | MIC [17] [µM] | MIC [18] [µM] | MIC [19] [µM] | MIC [20] [µM] | other results
1 | O=C(NC12CC3CC(CC(C3)C1)C2)Oc1ccc(Cl)cc1C(=O)Nc1ccc(Cl)cc1 | 3.9 (≈ 1.79 µg/mL) | 3.9 (≈ 1.79 µg/mL) | > 250 | > 250 | > 250 | 31.2 (≈ 14.4 µg/mL) | > 250 | 125 (≈ 57.4 µg/mL) | 62.5 (≈ 28.7 µg/mL) | 250 (≈ 115 µg/mL) | 125 (≈ 57.4 µg/mL) | 15.6 (≈ 7.18 µg/mL) | 3.9 (≈ 1.79 µg/mL) | 31.2 (≈ 14.4 µg/mL) | 3.9 (≈ 1.79 µg/mL) | 3.9 (≈ 1.79 µg/mL) | > 250 | > 250 | > 250 | 250 (≈ 115 µg/mL) | MIC [21]: > 250 µM; MIC [22]: > 250 µM; MIC [23]: 62.5 µM (≈ 28.7 µg/mL); MIC [24]: 250 µM (≈ 115 µg/mL); MIC [25]: 3.9 µM (≈ 1.79 µg/mL); MIC [26]: 250 µM (≈ 115 µg/mL); MIC [27]: > 250 µM; MIC [28]: 31.2 µM (≈ 14.4 µg/mL)
2 | O=C(NC12CC3CC(CC(C3)C1)C2)Oc1ccc(Cl)cc1C(=O)Nc1ccc(Br)cc1 | 7.81 (≈ 3.93 µg/mL) | 1.95 (≈ 0.982 µg/mL) | > 125 | > 250 | > 125 | 3.9 (≈ 1.96 µg/mL) | > 250 | > 125 | 31.2 (≈ 15.7 µg/mL) | > 125 | > 125 | 1.95 (≈ 0.982 µg/mL) | 7.81 (≈ 3.93 µg/mL) | > 125 | 0.98 (≈ 0.494 µg/mL) | 1.95 (≈ 0.982 µg/mL) | > 125 | > 125 | > 125 | > 500 | MIC [21]: > 125 µM; MIC [22]: > 250 µM; MIC [23]: 125 µM (≈ 63 µg/mL); MIC [24]: > 500 µM; MIC [25]: 0.98 µM (≈ 0.494 µg/mL); MIC [26]: > 125 µM; MIC [27]: > 250 µM; MIC [28]: > 125 µM
3 | O=C(Nc1ccccc1)Oc1ccc(Cl)cc1C(=O)Nc1ccc(Cl)cc1 | 1.95 (≈ 0.782 µg/mL) | 31.2 (≈ 12.5 µg/mL) | > 125 | 500 (≈ 201 µg/mL) | > 125 | 31.2 (≈ 12.5 µg/mL) | 500 (≈ 201 µg/mL) | 62.5 (≈ 25.1 µg/mL) | 62.5 (≈ 25.1 µg/mL) | > 125 | 62.5 (≈ 25.1 µg/mL) | 31.2 (≈ 12.5 µg/mL) | 1.95 (≈ 0.782 µg/mL) | 62.5 (≈ 25.1 µg/mL) | 31.2 (≈ 12.5 µg/mL) | 31.2 (≈ 12.5 µg/mL) | > 125 | > 125 | > 125 | 500 (≈ 201 µg/mL) | MIC [21]: > 125 µM; MIC [22]: 500 µM (≈ 201 µg/mL); MIC [23]: 62.5 µM (≈ 25.1 µg/mL); MIC [24]: 500 µM (≈ 201 µg/mL); MIC [25]: 31.2 µM (≈ 12.5 µg/mL); MIC [26]: > 125 µM; MIC [27]: 500 µM (≈ 201 µg/mL); MIC [28]: 62.5 µM (≈ 25.1 µg/mL)
4 | O=C(NCc1ccccc1)Oc1ccc(Cl)cc1C(=O)Nc1ccc(Br)cc1 | 3.9 (≈ 1.79 µg/mL) | 0.98 (≈ 0.451 µg/mL) | 7.81 (≈ 3.59 µg/mL) | > 500 | 31.2 (≈ 14.4 µg/mL) | 1.95 (≈ 0.896 µg/mL) | > 500 | 62.5 (≈ 28.7 µg/mL) | > 500 | 125 (≈ 57.5 µg/mL) | 62.5 (≈ 28.7 µg/mL) | 0.98 (≈ 0.451 µg/mL) | 3.9 (≈ 1.79 µg/mL) | 15.6 (≈ 7.18 µg/mL) | ≤ 0.49 | ≤ 0.49 | 62.5 (≈ 28.7 µg/mL) | 7.81 (≈ 3.59 µg/mL) | 31.2 (≈ 14.4 µg/mL) | > 500 | MIC [21]: 62.5 µM (≈ 28.7 µg/mL); MIC [22]: > 500 µM; MIC [23]: > 500 µM; MIC [24]: > 500 µM; MIC [25]: ≤ 0.49 µM; MIC [26]: 125 µM (≈ 57.5 µg/mL); MIC [27]: > 500 µM; MIC [28]: 15.6 µM (≈ 7.18 µg/mL)
5 | O=C(NC1CCCCC1)Oc1ccccc1C(=O)Nc1ccccc1 | > 500 | 500 (≈ 169 µg/mL) | > 500 | > 500 | > 500 | 500 (≈ 169 µg/mL) | > 500 | > 500 | > 500 | > 500 | > 500 | 250 (≈ 84.6 µg/mL) | > 500 | > 500 | 250 (≈ 84.6 µg/mL) | 500 (≈ 169 µg/mL) | > 500 | > 500 | > 500 | 500 (≈ 169 µg/mL) | MIC [21]: > 500 µM; MIC [22]: > 500 µM; MIC [23]: > 500 µM; MIC [24]: 500 µM (≈ 169 µg/mL); MIC [25]: 500 µM (≈ 169 µg/mL); MIC [26]: > 500 µM; MIC [27]: > 500 µM; MIC [28]: > 500 µM
